What was measured:
Rattus norvegicus [1] = assay: Effect evaluated in vivo on 5-HTP accumulation in limbic system after subcutaneous administration; assay type: functional; conditions: sc
Outline: (§1)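 Male Sprague-Dawley rats (200–300 g) were pretreated with reserpine 5 mg/kg sc 18 h beforehand. Test drug was given at neutral pH, 5 mL/kg. Aromatic amino acid decarboxylase was blocked with NSD 1015. 5-HTP in the dissected brain region was assayed by HPLC with electrochemical detection.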

Rattus norvegicus [2] = assay: Effect evaluated in vivo on 5-HTP accumulation in corpus striatum at a dose 1.56 umol/kg (p.o.); assay type: functional; outline: as §1
Rattus norvegicus [3] = assay: Effect evaluated in vivo on 5-HTP accumulation in limbic system after perioral administration; assay type: functional; outline: as §1
Rattus norvegicus [4] = assay: Effect evaluated in vivo on 5-HTP accumulation in corpus striatum at a dose 12.5 umol/kg (s.c.); assay type: functional; outline: as §1
Rattus norvegicus [5] = assay: Effect evaluated in vivo on 5-HTP accumulation in limbic system at a dose 50 umol/kg (s.c.); assay type: functional
Outline: (§2)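 Male Sprague-Dawley rats (200–300 g) were pretreated with reserpine 5 mg/kg sc 18 h before. Test compound was given sc at 5 mL/kg in neutral solution. 5-HT synthesis rate was indexed by […] 5-HTP accumulation after decarboxylase inhibition with NSD 1015, measured by HPLC-electrochemical detection. Dose-response used 4–6 dose levels, n = 4.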

Rattus norvegicus [6] = assay: Effect evaluated in vivo on NE synthesis in NE-rich hemispheres at a 0.78 dose uM/kg(sc); assay type: functional
Outline: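 Rats pretreated with reserpine 5 mg/kg sc 18 h before received test compound sc at 5 mL/kg in neutral solution. After decarboxylase inhibition with NSD 1015, dopa accumulation in hemispheres (mainly cortex) was measured by HPLC-electrochemical detection as an index of NE synthesis. Dose-response used 4–6 dose levels, n = 4.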

Rattus norvegicus [7] = assay: Effect evaluated in vivo on 5-HTP accumulation in NE-rich hemispheres at a 100 dose uM/kg(po); assay type: functional; outline: as §1
Rattus norvegicus [8] = assay: Effect evaluated in vivo on 5-HTP accumulation in NE-rich hemispheres at a 12.5 dose uM/kg(sc); assay type: functional; outline: as §1
Rattus norvegicus [9] = assay: Effect evaluated in vivo on 5-HTP accumulation in corpus striatum at a dose 3.1 umol/kg (s.c.); assay type: functional; outline: as §1
Rattus norvegicus [10] = assay: Effect evaluated in vivo on 5-HTP accumulation in NE-rich hemispheres at a 1.56 dose uM/kg(po); assay type: functional; outline: as §1
Rattus norvegicus [11] = assay: Effect evaluated in vivo on 5-HTP accumulation in limbic system at a dose 1.56 umol/kg (p.o.); assay type: functional
Outline: (§3)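 Oral dosing in male Sprague-Dawley rats (200–300 g) pretreated with reserpine 5 mg/kg sc 18 h before. After decarboxylase inhibition with NSD 1015, brain 5-HTP or dopa accumulation (HPLC-electrochemical detection) indexed 5-HT synthesis, DA synthesis (limbic) or NE synthesis (hemispheres, mainly cortex).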

Rattus norvegicus [12] = assay: Effect evaluated in vivo on 5-HTP accumulation in NE-rich hemispheres at a 50 dose uM/kg(sc); assay type: functional; outline: as §1
Rattus norvegicus [13] = assay: Effect evaluated in vivo on 5-HTP accumulation in limbic system at a dose 6.25 umol/kg (p.o.); assay type: functional; outline: as §3
Rattus norvegicus [14] = assay: Effect evaluated in vivo on 5-HTP accumulation in corpus striatum at a dose 6.25 umol/kg (p.o.); assay type: functional; outline: as §1
Rattus norvegicus [15] = assay: Effect evaluated in vivo on 5-HTP accumulation in corpus striatum after subcutaneous administration; assay type: functional; conditions: sc; outline: as §1
Rattus norvegicus [16] = assay: Effect evaluated in vivo on NE synthesis in NE-rich hemispheres after perioral administration; assay type: functional; outline: as §3
Rattus norvegicus [17] = assay: Effect evaluated in vivo on 5-HTP accumulation in limbic system at a dose 12.5 umol/kg (s.c.); assay type: functional; outline: as §2
Rattus norvegicus [18] = assay: The compound was tested in vivo for locomotor activity in rats at 50 umol/kg after subcutaneous administration; assay type: functional
Outline: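 Male Sprague-Dawley rats received reserpine 5 mg/kg sc in the neck 18 h before testing. Test compound was given sc in the neck (n = 4). Rats were placed singly in photocell motility meters immediately after dosing, and counts were accumulated over 30 min (tests 9 a.m.–1 p.m.). Gross behaviour, including 5-HT syndrome, was observed throughout.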

Rattus norvegicus [19] = assay: Effect evaluated in vivo on 5-HTP accumulation in corpus striatum at a dose 50 umol/kg (s.c.); assay type: functional; outline: as §1
Rattus norvegicus [20] = assay: Effect evaluated in vivo on 5-HTP accumulation in limbic system at a dose 0.78 umol/kg (s.c.); assay type: functional; outline: as §1
Rattus norvegicus [21] = assay: Effect evaluated in vivo on 5-HTP accumulation in NE-rich hemispheres at a 6.25d ose uM/kg(po); assay type: functional; outline: as §1
Rattus norvegicus [22] = assay: Effect evaluated in vivo on 5-HTP accumulation in limbic system at a dose 3.1 umol/kg (s.c.); assay type: functional; outline: as §2
Rattus norvegicus [23] = assay: Effect evaluated in vivo on 5-HTP accumulation in limbic system at a dose 100 umol/kg (p.o.); assay type: functional; outline: as §3
Rattus norvegicus [24] = assay: Effect evaluated in vivo on 5-HTP accumulation in corpus striatum after perioral administration; assay type: functional; outline: as §1
Rattus norvegicus [25] = assay: Effect evaluated in vivo on 5-HTP accumulation in NE-rich hemispheres at a 25 dose uM/kg(po); assay type: functional; outline: as §1
Rattus norvegicus [26] = assay: Effect evaluated in vivo on 5-HTP accumulation in NE-rich hemispheres after subcutaneous administration; assay type: functional; conditions: sc; outline: as §1
[27] = molecular target: T1, 5-hydroxytryptamine receptor 1A (Rattus norvegicus, UniProt P19327); assay: Inhibitory activity against 5-hydroxytryptamine 1A receptor in rats, using [3H]8-OH-DPAT as radioligand
T1 sequence (P19327 whole entry): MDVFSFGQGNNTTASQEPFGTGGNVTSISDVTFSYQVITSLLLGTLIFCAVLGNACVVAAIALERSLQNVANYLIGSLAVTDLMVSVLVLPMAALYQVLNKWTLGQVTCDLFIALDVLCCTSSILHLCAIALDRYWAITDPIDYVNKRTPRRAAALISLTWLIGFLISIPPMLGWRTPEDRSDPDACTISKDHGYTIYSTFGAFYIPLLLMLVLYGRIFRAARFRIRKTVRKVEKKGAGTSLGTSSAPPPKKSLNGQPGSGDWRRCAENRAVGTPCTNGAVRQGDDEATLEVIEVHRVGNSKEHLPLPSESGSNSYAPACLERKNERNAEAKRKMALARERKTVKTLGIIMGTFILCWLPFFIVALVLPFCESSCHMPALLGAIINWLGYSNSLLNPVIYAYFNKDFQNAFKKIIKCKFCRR
Outline: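 Rat whole-brain membranes (minus brainstem and cerebellum) in 50 mM Tris pH 8.0 with 120 mM NaCl, 4 mM CaCl2, 4 mM MgCl2 and 10 μM pargyline. Rapid filtration, then scintillation counting. Nonspecific binding defined with 10 μM 5-HT. IC50 by semi-log plot and linear regression.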

Rattus norvegicus [28] = assay: Effect evaluated in vivo on 5-HTP accumulation in corpus striatum at a dose 0.78 umol/kg (s.c.); assay type: functional; outline: as §1
D(2) dopamine receptor = D(2) dopamine receptor (Rattus norvegicus, UniProt P61169); assay: Inhibitory activity against Dopamine receptor D2 in rats using [3H]spiperone as radioligand
Sequence of D(2) dopamine receptor (P61169 whole entry): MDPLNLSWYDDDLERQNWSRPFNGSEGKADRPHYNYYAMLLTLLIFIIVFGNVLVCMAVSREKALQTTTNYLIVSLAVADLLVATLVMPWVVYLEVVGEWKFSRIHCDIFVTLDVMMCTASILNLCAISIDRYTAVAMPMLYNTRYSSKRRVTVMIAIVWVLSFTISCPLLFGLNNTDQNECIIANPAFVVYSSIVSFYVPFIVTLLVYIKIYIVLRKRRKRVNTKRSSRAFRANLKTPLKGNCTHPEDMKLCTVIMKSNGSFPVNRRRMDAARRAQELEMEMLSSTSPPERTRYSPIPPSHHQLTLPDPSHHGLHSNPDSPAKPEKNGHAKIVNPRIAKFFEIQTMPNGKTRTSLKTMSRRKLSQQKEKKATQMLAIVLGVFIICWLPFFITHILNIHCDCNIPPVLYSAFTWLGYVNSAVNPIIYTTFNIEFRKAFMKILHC
Outline: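 Rat striatal membranes in 50 mM potassium phosphate buffer pH 7.4 were incubated with 0.5 nM [3H]spiperone for 10 min at 37 °C. Specific binding was defined with 10 μM 6,7-ADTN.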

Rattus norvegicus [29] = assay: Effect evaluated in vivo on 5-HTP accumulation in NE-rich hemispheres at a 3.1 dose uM/kg(sc); assay type: functional; outline: as §1
Rattus norvegicus [30] = assay: Effect evaluated in vivo on 5-HTP accumulation in corpus striatum at a dose 25 umol/kg (p.o.); assay type: functional; outline: as §1
Rattus norvegicus [31] = assay: Effect evaluated in vivo on 5-HTP accumulation in corpus striatum at a dose 100 umol/kg (p.o.); assay type: functional; outline: as §1
Rattus norvegicus [32] = assay: Effect evaluated in vivo on 5-HTP accumulation in limbic system at a dose 25 umol/kg (p.o.); assay type: functional; outline: as §3

With `CCCN1CCc2cccc(OC)c2CC1` the ED50 (Rattus norvegicus [1]) was 1.5 µmol/kg, the Control (Rattus norvegicus [2]) was 97% and the ED50 (Rattus norvegicus [3]) was 7 µmol/kg. The Control (Rattus norvegicus [4]) was 48%, the Control (Rattus norvegicus [5]) was 61% and the Control (Rattus norvegicus [6]) was 92%. It also gave a Control (Rattus norvegicus [7]) of 53%, a Control (Rattus norvegicus [8]) of 48% and a Control (Rattus norvegicus [9]) of 53%. For the same molecule, the Control (Rattus norvegicus [10]) was 101%, the Control (Rattus norvegicus [11]) was 99% and the Control (Rattus norvegicus [12]) was 58%. It also gave a Control (Rattus norvegicus [13]) of 77%, a Control (Rattus norvegicus [14]) of 79% and an ED50 (Rattus norvegicus [15]) of 1 µmol/kg. It also gave an ED50 (Rattus norvegicus [16]) of 13 µmol/kg, a Control (Rattus norvegicus [17]) of 42% and a Locomotor activity (Rattus norvegicus [18]) of 197. It also gave a Control (Rattus norvegicus [19]) of 63%, a Control (Rattus norvegicus [20]) of 99% and a Control (Rattus norvegicus [21]) of 84%. For the same molecule, the Control (Rattus norvegicus [22]) was 48%, the Control (Rattus norvegicus [23]) was 47% and the ED50 (Rattus norvegicus [24]) was 10 µmol/kg. It also gave a Control (Rattus norvegicus [25]) of 58%, an ED50 (Rattus norvegicus [26]) of 1.5 µmol/kg and an IC50 [27] of 63 nM. It also gave a Control (Rattus norvegicus [28]) of 74%, an IC50 (D(2) dopamine receptor) of 3600 nM and a Control (Rattus norvegicus [29]) of 47%. The Control (Rattus norvegicus [30]) was 65%, the Control (Rattus norvegicus [31]) was 56% and the Control (Rattus norvegicus [32]) was 58%.
